This is one part of a sample in which hits are shown more often than they occur.
INS promoter act = TRM-6 insulin promoter activation; activation, % at 2 µM; 0.81% of 130,000 active; AID 1296; TRM-6 cells (human fetal islet line), insulin promoter eGFP reporter, imaging; plate-scaled: unstimulated 0, stimulated control 100;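 active means activation at 2 µM above a set limit, confirmed on inspection of the cell images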;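 further: share of cells whose green reporter signal exceeds an intensity cutoff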
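test system = TRM-6 insulin promoter–eGFP reporter cells | benchmarks = stimulated versus unstimulated wells as plate controls | read-out basis = percent cells above green-intensity threshold, converted to percent activation versus plate controls | detection = fixed-cell fluorescence microscopy, eGFP plus Hoechst | incubation = tamoxifen pre-incubation 15 h overnight, then compound exposure 48 h at 37 °C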
* marks the source's active call; other numbers are inactive results; + = active, no number; [ ] = remark or other dose.

SMILES | INS promoter act
COc1ccc(C(=O)/C=C/c2ccc(OC)c(Cn3nnc4ccccc43)c2)cc1 | -8
CN(Cc1cnn(C)c1)C(=O)c1cc(COc2c(F)cccc2F)on1 | -8
CCCc1nc2ccccc2n1CCc1ccccc1 | 0
Cc1cccc(OCc2nc(-c3ccc(Br)o3)no2)c1 | 0
O=C(CNS(=O)(=O)c1ccc(Br)cc1)N1CCN(c2ccc(F)cc2)CC1 | 354
CCOC(=O)C1CCCN(C(=O)C(C)(C)Oc2ccc(Cl)cc2)C1 (configuration not stated) | 9
CCN1CCN(S(=O)(=O)c2cc(C)c(OC)cc2C)CC1 | -57
O=C1NC(NS(=O)(=O)c2ccc(Cl)cc2)(C(F)(F)F)C(=O)N1c1ccccc1 (configuration not stated) | 7
CCn1c(NC)cc(=O)n(C)c1=O | 3
Cc1nc(SCC(=O)NC(=O)NC(C)C)nc(C)c1C | 6
C/C(CCc1ccc2c(c1)OCO2)=N\N=C1\NC(=O)CC(C(=O)Nc2ccc(Cl)cc2)S1 (configuration not stated) | -7
CCOC(=O)c1c(C)oc2ccc(NS(=O)(=O)c3ccc4c5c(cccc35)C(=O)N4)cc12 | 506*
CC[n+]1c(/C=C/Nc2ccccc2)oc2ccccc21 | 138*
O=C(NCC1CCCO1)c1ccc(CNS(=O)(=O)c2ccc(F)c(Cl)c2)cc1 (configuration not stated) | 0
Cc1cc(C(=O)CSc2nnc(-c3cccnc3)n2-c2ccccc2F)c(C)n1CC1CCCO1 (configuration not stated) | 91*
CCOC(=O)COc1cc(=O)n(CC)c2ccccc12 | -4
COc1cc(N2CCCC2)c(OC)cc1/C=C1/NC(=S)NC1=O | 154
COc1cc(OC)c(NC(=O)C(=O)CC(=O)c2ccc(C)cc2C)cc1Cl | -9
Cc1c(/C=N\NC(=O)C2COc3ccc(C(C)(C)C)cc3O2)c2ccccc2n1C (configuration not stated) | 0
O=C(/C=C/c1ccc(-c2ccc(F)cc2)o1)N1CCCC1 | 9
O=C(NNc1cccc(Cl)n1)c1ccc(Cl)cc1Cl | 9
COC(=O)c1ccc(COC(=O)CNS(=O)(=O)c2ccc(C)cc2)cc1 | -73
Cc1ccnc2ccc(SC(F)(F)F)cc12 | 417*
C[C@@H](C(=O)NCC1CC1)[C@@H]1C[C@@]1(C)[C@@H](NC(=O)OCc1ccccc1)c1ccccc1 | 0
CCC(=O)Nc1nc(C)nc(C)c1C(C)=O | 6
SMILES | INS promoter act
C=CCn1c(Cc2cccs2)nnc1SC/C=C/c1ccccc1 | 81*
CN1/C(=N\O)c2cccc3cccc1c23 | 7
CCN(CC)S(=O)(=O)c1cccc(C(=O)N2CC(O)CC2C(=O)O)c1 (configuration not stated) | 443*
CC(=NCCCN(C)C)C1=C(O)c2ccccc2C1=O | -6
Cc1cc(NC(=O)c2cnn3c(C(F)F)cc(-c4ccccc4)nc23)no1 | 9
O=C(NCCCN1CCOCC1)c1cc(-c2ccccc2)on1 | 32
CCN1CCCC1CNS(=O)(=O)c1ccc(C(=O)Nc2ccccc2)cc1 (configuration not stated) | 500*
Cc1ccc(NC(=O)CSCC#N)cc1 | 83*
Clc1ccc(-n2ncc3c(NCC4CCCO4)ncnc32)cc1 (configuration not stated) | 0
CCCCOC(=O)Nc1cc(C(=O)OC)ccc1C(=O)OC | -65
O=C(c1ccccc1C(=O)N1CCN(c2ccccc2F)CC1)N1CCN(c2ccccc2F)CC1 | 0
CCS(=O)(=O)c1ccc(O)c(NC(=O)c2cc(OC)c(OC)c(OC)c2)c1 | 0
Oc1ccc(CN2CCN(Cc3ccccc3)CC2)c2cccnc12 | -50
Cc1ccc(CNC(=O)CSc2nc3ccsc3c(=O)n2Cc2ccc(C(=O)O)cc2)cc1 | 3
CCC(C)NS(=O)(=O)c1ccc(OCC(=O)NCc2cccnc2)cc1 (configuration not stated) | -6
CCOC(=O)/C(C#N)=C\C=C1C=CN(C)C=C1 | 110*
C=CCn1c(N)cc(=O)nc1SCC(=O)N1CCN(c2ccc(F)cc2)CC1 | 0
COc1cc2c(cc1OC)C(CC#N)=NC(C)(C)C2 | 6
CCOc1ccccc1-n1c(SCC(N)=O)nc2ccccc2c1=O | 3
Cc1ccc(-c2ccc(CCC(=O)O)n2-c2cccc(O)c2)cc1 | 291*
CCc1nn(-c2ccccc2)c2c1-c1cc(OC)c(OC)cc1C1(N2)C(=O)Nc2ccccc21 (configuration not stated) | -4
COC(=O)[C@H](Cc1ccccc1)NC(=O)O[C@H]1C(=O)c2ccc(OC)cc2O[C@@H]1c1ccc2c(c1)OCO2 | -5
N#CC(C#N)=C1C=C2C=C(N3CCCCCC3)CCC2CC1 (configuration not stated) | 223*
CCN(CC(=O)NC1CCS(=O)(=O)C1)C(=O)/C=C/c1cccs1 (configuration not stated) | 117
Cc1csc(NC(=O)CS(=O)(=O)c2ccccc2)n1 | -71
SMILES | INS promoter act
O=C(c1ccc(S(=O)(=O)Cc2ccccc2F)c([N+](=O)[O-])c1)N1CCCC1 | 0
O=C(O)c1cn(-c2ccccc2)c(=O)c2ccccc12 | -70
Cc1ccc(Cn2c(SCC(C)C)nc3c2c(=O)n(C)c(=O)n3C)cc1 | -8
O=C(NCCC1=CCCCC1)C1CCN(S(=O)(=O)N2CCCC2)CC1 | -7
c1ccc(SSc2ccccc2)cc1 | 0
CCOCCc1nnc(NC(=O)Cc2ccccc2)s1 | 0
CC(C)(C)NC(=O)c1ccc(NC(=O)C2COc3ccccc3O2)cc1 (configuration not stated) | 9
O=C(Nc1cccc(S(=O)(=O)N2CCOCC2)c1)[C@@H]1CCCN1S(=O)(=O)c1ccc(Cl)cc1 | 103
CC1(C)N=C(N)NC(Nc2ccccc2)=N1 | 0
CC(=O)c1c(C)[nH]c(C(=O)CSc2nnc(-c3ccccc3)o2)c1C | -3
COCCNC(=O)C(C)Oc1ccc(Cl)cc1Cl (configuration not stated) | -7
CCOC(=O)Cn1c(=N)n(Cc2ccccc2F)c2ccccc21 | 0
COc1ccccc1Nc1cc(C(=O)N2CCc3ccccc3C2)c2ccccc2n1 | 8
CCOC(=O)c1c(-c2ccc(Cl)cc2)c(C#N)c(=O)n(N)c1N | 9
Cc1cccc(N(C(=O)Cn2nnc3ccccc32)C(C(=O)NCc2ccco2)c2ccncc2)c1C (configuration not stated) | 9
O=C1c2ccccc2NC(c2cccnc2)N1c1ccccc1F (configuration not stated) | 0
COc1ccc(N2C(=O)CC(N3CCOCC3)C2=O)cc1 (configuration not stated) | 0
O=C(NCc1ccc(Cl)cc1)C(=O)NCC(c1cccnc1)N1CCN(c2ccc(F)cc2)CC1 (configuration not stated) | 165*
CCOc1ccc2cc(C#N)c(SCC(=O)NC(C)CC)nc2c1 (configuration not stated) | -6
O=C(/C=C/c1ccc2c(c1)OCO2)NCCSCc1c(Cl)cccc1Cl | 7
Cc1ccc2[nH]c(C)c(CCNC(=O)C3CCCCC3C(=O)OCC(F)(F)F)c2c1 (configuration not stated) | 8
COc1ccc2c(c1)-c1ccccc1S(=O)(=O)N2C(C)=O | 184*
CN(C)c1ccc(/C=C/C(O)=C2/C(=O)N(C)C3(C)CC2c2ccccc2O3)cc1 (configuration not stated) | 64
O=C(O)CSc1nc2c(c(C(F)(F)F)n1)CCCC2 | 8
CN(C)c1ccc(/C=C(/C#N)C(=O)NCc2ccccc2)o1 | 227*
SMILES | INS promoter act
O=C(c1cc2sccc2n1Cc1ccccc1)N1CCc2ccccc21 | 0
COc1ccc(C(=O)N2CCCC(c3ccccc3)C2)cc1 (configuration not stated) | 136*
CC(c1ccccc1)N1CC(C(=O)N2CCN(c3ccc(F)cc3)CC2)CC1=O (configuration not stated) | 0
CCOC(=O)N1CCN(c2c(NCCN(C)Cc3ccccc3)c(=O)c2=O)CC1 | 0
O=C1NCCN1Cc1cccc(Cl)c1 | 0
COc1ccc(S(=O)(=O)Nc2cc3c4c(oc3c3ccccc23)CC(C)(C)CC4=O)cc1 | 87*

Screens: PubChem BioAssay, Columbia University Molecular Screening Center
